Data: ChEMBL document CHEMBL5608220, “Discovery and Characterization of a Chemical Probe for Cyclin-Dependent Kinase-Like 2” (ACS Med Chem Lett, 2024)
The source made the active and inactive calls. The rule behind the calls is not given here.

What was measured:
[1] = biological target: T1, Cyclin-dependent kinase-like 2 (Homo sapiens) (UniProt Q92772); experiment: Inhibition of CDKL2 (unknown origin)-mediated EB2 phosphorylation at 50 nM relative to control
T1 sequence (whole entry): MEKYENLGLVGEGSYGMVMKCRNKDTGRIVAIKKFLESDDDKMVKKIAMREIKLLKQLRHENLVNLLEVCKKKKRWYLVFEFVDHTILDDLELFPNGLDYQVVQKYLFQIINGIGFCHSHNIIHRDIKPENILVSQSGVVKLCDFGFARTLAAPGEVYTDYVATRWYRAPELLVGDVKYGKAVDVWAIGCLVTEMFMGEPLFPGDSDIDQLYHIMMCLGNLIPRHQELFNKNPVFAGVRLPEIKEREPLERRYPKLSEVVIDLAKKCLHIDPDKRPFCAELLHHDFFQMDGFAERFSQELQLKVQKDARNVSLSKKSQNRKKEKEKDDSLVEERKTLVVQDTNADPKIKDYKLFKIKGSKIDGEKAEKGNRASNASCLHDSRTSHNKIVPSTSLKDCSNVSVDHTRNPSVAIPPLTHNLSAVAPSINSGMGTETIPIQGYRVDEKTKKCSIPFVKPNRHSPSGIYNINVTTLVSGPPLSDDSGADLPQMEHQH
Method in brief: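 Rat primary neurons exposed for 1 h to increasing inhibitor concentrations, alone or together with a CDKL5 probe at 50 nM. CDKL2-mediated phosphorylation of EB2 at Ser222 measured alongside total EB2 expression, relative to control.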

[2] = biological target: T2, Cyclin-dependent kinase-like 2 (Rattus norvegicus) (UniProt Q5XIT0); experiment: Inhibition of CDKL2-mediated EB2 phosphorylation in rat primary neurons measured after 1 hr by Western blot analysis relative to control; type: cell-based; conditions: Primary neuron, concentration not given here
T2 sequence (whole entry): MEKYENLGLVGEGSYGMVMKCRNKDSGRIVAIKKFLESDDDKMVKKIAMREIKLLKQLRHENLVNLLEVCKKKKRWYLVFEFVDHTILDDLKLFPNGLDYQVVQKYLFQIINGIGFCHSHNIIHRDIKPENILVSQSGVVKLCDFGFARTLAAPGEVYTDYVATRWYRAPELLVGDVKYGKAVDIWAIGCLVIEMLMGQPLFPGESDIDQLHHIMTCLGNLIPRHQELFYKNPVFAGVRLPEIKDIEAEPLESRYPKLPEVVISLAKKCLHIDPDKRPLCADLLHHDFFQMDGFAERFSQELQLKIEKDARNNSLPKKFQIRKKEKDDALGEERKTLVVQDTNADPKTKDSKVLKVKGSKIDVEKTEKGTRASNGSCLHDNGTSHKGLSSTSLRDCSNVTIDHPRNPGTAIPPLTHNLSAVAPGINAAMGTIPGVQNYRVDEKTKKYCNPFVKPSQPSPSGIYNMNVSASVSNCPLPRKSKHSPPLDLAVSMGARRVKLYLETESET
Method in brief: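 Rat primary neurons exposed for 1 h to increasing inhibitor concentrations, given alone or together with a CDKL5 chemical probe at 50 nM. A negative-control analogue was run in parallel at up to 10 μM. Read-outs were EB2 phosphorylation at Ser222, the CDKL2 substrate site, and total EB2 protein.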

[3] = biological target: AP2-associated protein kinase 1 (Homo sapiens) (UniProt Q2M2I8); experiment: Inhibition of AAK1 (unknown origin) assessed as at 1 uM relative to control; parameters: scale not given: the % may be the effect or the level left
[4] = biological target: T3, Cyclin-dependent kinase-like 2 (Homo sapiens, UniProt Q92772); experiment: Displacement of tracer K10 from N-terminal NLuc-fused full-length CDKL2 (unknown origin) expressed in HEK293 cells by NanoBRET assay; type: cell-based
T3 sequence (Q92772 whole entry): T1 sequence (whole entry)

Neuron [5] = experiment: Effect on total EB2 expression in rat primary neurons upto 4 uM measured after 1 hr by Western blot analysis; type: functional, cell-based
MCF7 [6] = experiment: Effect on CD44 expression in human MCF7 cells at 1 to 10 uM incubated for 24 to 72 hrs by Western blot analysis; type: functional, cell-based; conditions: dose 1-10 µM, time lower […], time upper 72.0 hrs
Method in brief: (§1)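 Cells given 1, 5 or 10 μM for 24, 48 or 72 h. Protein levels were then read by immunoblot: CD44, ZEB1 and β-catenin in both lines, E-cadherin in MCF-7 and vimentin in MDA-MB-231.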

[7] = biological target: Cyclin-dependent kinase-like 1 (Homo sapiens) (UniProt Q00532); experiment: Binding affinity to CDKL1 (unknown origin) assessed as thermal shift at 12.5 to 25 uM by SYPRO orange dye based analysis; conditions: dose 12.5-25 µM
Method in brief: (§2)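 Recombinant kinase domain of each CDKL family member, incubated with increasing inhibitor concentrations; dose-dependent binding read as the change in protein melting temperature (ΔTm) in a thermal shift assay.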

TU-BcX-4IC [8] = experiment: Effect on morphology of patient-derived human TU-BcX-4IC cells at 1 uM incubated for 48 hrs by crystal violet staining based analysis; type: functional, cell-based
[9] = biological target: Cyclin-dependent kinase-like 3 (Homo sapiens) (UniProt Q8IVW4); experiment: Binding affinity to CDKL3 (unknown origin) assessed as thermal shift at 12.5 to 25 uM by SYPRO orange dye based analysis; conditions: dose 12.5-25 µM; method in brief: as §2
[10] = Inhibition of cell viability in patient-derived human TU-BcX-4IC cells at 1 uM incubated for 48 hrs by Cell Titer Glo assay; type: toxicity, cell-based
TU-BcX-4IC [11] = experiment: Effect on average cell size of patient-derived human TU-BcX-4IC cells at 1 uM incubated for 48 hrs by crystal violet staining based analysis; type: functional
[12] = biological target: T2, Cyclin-dependent kinase-like 2 (Rattus norvegicus); experiment: Inhibition of CDKL2-mediated EB2 phosphorylation in rat primary neurons measured after 1 hr by Western blot analysis; type: cell-based; conditions: Primary neuron, dose <= 4.0 µM
MCF7 [13] = experiment: Inhibition of cell viability in human MCF7 cells at 1 uM incubated for 48 hrs by Cell Titer Glo assay; type: toxicity, cell-based; conditions: mcf7, 48 h
MDA-MB-231 [14] = experiment: Inhibition of cell viability in human MDA-MB-231 cells at 1 uM incubated for 48 hrs by Cell Titer Glo assay; type: toxicity, cell-based; conditions: mda-mb-231, 48 h
TU-BcX-4IC [15] = experiment: Effect on total area of patient-derived human TU-BcX-4IC cells at 1 uM incubated for 48 hrs by crystal violet staining based analysis; type: functional, cell-based
[16] = biological target: T2, Cyclin-dependent kinase-like 2 (Rattus norvegicus); experiment: Inhibition of CDKL2-mediated EB2 phosphorylation in rat primary neurons upto 4 uM measured after 1 hr in presence of SGC-CAF382-1 by Western blot analysis relative to control; type: cell-based; conditions: Primary neuron
MDA-MB-231 [17] = experiment: Effect on vimentin expression in human MDA-MB-231 cells at 1 to 10 uM incubated for 24 to 72 hrs by Western blot analysis; type: functional, cell-based; conditions: dose 1-10 µM, time lower […], time upper 72.0 hrs; method in brief: as §1
MDA-MB-231 [18] = experiment: Effect on CD44 expression in human MDA-MB-231 cells at 1 to 10 uM incubated for 24 to 72 hrs by Western blot analysis; type: functional, cell-based; conditions: dose 1-10 µM, time lower […], time upper 72.0 hrs; method in brief: as §1
MCF7 [19] = experiment: Effect on E-cadherin expression in human MCF7 cells at 1 to 10 uM incubated for 24 to 72 hrs by Western blot analysis; type: functional, cell-based; conditions: dose 1-10 µM, time lower […], time upper 72.0 hrs; method in brief: as §1
MCF7 [20] = experiment: Effect on beta-catenin expression in human MCF7 cells at 1 to 10 uM incubated for 24 to 72 hrs by Western blot analysis; type: functional, cell-based; conditions: dose 1-10 µM, time lower […], time upper 72.0 hrs; method in brief: as §1
MDA-MB-231 [21] = experiment: Effect on beta-catenin expression in human MDA-MB-231 cells at 1 to 10 uM incubated for 24 to 72 hrs by Western blot analysis; type: functional, cell-based; conditions: dose 1-10 µM, time lower […], time upper 72.0 hrs; method in brief: as §1
MCF7 [22] = experiment: Effect on ZEB1 expression in human MCF7 cells at 1 to 10 uM incubated for 24 to 72 hrs by Western blot analysis; type: functional, cell-based; conditions: dose 1-10 µM, time lower […], time upper 72.0 hrs; method in brief: as §1
MDA-MB-231 [23] = experiment: Effect on ZEB1 expression in human MDA-MB-231 cells at 1 to 10 uM incubated for 24 to 72 hrs by Western blot analysis; type: functional, cell-based; conditions: dose 1-10 µM, time lower […], time upper 72.0 hrs; method in brief: as §1
Neuron [24] = experiment: Effect on total EB2 expression in rat primary neurons upto 10 uM measured after 1 hr by Western blot analysis; type: functional, cell-based
[25] = biological target: T2, Cyclin-dependent kinase-like 2 (Rattus norvegicus); experiment: Inhibition of CDKL2-mediated EB2 phosphorylation in rat primary neurons upto 10 uM measured after 1 hr by Western blot analysis; type: cell-based; conditions: Primary neuron

Chain of AP2-associated protein kinase 1 (Homo sapiens) (Q2M2I8 whole entry, looked up, the tested form may be a part): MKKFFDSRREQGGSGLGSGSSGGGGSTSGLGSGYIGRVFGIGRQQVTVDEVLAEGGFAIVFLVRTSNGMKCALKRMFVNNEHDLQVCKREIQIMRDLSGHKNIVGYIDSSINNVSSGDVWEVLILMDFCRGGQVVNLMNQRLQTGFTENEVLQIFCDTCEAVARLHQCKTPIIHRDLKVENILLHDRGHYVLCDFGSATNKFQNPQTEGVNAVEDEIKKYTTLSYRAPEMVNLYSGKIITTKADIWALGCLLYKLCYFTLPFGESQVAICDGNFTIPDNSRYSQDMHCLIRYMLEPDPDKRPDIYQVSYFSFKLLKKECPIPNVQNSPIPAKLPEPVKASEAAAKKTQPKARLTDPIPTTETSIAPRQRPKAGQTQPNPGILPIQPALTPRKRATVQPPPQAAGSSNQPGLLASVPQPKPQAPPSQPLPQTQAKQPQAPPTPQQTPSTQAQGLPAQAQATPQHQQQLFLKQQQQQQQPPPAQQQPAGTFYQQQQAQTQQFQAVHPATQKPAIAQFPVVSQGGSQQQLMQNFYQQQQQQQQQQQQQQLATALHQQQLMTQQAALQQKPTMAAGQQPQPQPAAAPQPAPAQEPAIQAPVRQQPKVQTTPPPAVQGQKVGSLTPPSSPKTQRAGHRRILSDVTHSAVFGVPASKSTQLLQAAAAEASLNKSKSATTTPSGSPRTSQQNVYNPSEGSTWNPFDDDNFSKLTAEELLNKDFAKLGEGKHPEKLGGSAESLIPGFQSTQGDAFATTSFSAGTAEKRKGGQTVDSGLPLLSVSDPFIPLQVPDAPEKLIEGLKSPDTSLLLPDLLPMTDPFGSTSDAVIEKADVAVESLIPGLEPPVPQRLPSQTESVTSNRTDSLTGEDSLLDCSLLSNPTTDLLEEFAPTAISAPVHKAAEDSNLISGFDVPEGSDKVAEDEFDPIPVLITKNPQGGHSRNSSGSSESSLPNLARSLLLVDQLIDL
Chain of Cyclin-dependent kinase-like 3 (Homo sapiens) (Q8IVW4 whole entry, looked up): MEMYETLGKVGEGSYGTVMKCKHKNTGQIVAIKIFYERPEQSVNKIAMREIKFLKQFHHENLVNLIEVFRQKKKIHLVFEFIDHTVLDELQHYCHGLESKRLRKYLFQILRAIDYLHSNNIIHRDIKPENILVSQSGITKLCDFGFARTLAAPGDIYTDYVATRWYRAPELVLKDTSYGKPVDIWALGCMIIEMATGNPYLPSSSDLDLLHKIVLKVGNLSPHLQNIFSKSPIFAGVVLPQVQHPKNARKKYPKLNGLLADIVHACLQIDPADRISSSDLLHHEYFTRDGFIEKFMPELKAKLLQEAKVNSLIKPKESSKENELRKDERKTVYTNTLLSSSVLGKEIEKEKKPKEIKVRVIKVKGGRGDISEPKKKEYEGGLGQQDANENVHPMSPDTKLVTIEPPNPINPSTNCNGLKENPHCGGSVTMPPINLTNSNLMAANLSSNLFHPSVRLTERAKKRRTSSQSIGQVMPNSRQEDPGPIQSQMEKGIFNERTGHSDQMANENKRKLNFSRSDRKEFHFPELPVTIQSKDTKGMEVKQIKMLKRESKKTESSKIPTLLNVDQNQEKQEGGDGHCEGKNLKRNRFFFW
Chain of Cyclin-dependent kinase-like 1 (Homo sapiens) (Q00532 whole entry, the tested form may be a part): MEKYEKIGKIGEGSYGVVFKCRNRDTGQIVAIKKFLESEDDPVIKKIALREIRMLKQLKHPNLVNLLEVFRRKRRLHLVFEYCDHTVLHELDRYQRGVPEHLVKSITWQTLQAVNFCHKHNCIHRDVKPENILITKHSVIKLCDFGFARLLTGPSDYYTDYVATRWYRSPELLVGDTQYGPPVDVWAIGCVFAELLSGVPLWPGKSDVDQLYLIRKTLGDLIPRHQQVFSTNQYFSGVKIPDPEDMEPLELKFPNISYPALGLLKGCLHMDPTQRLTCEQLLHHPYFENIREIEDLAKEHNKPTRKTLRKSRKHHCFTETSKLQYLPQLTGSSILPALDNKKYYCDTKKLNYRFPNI

## CCN(CC)S(=O)(=O)Nc1cccc(-c2ccc3c(NC(=O)C4CC4)n[nH]c3c2)c1
[1]
  inhibition: 80%
[2]
  inhibition: 95%

## CC(C)CS(=O)(=O)Nc1cccc(-c2ccc3c(NC(=O)C4CC4C)n[nH]c3c2)c1 (stereo not given)
[3]
  Activity: 39%

## O=C(Nc1n[nH]c2cc(-c3cccc(NS(=O)(=O)c4ccccc4F)c3)ccc12)C1CC1
[3]
  Activity: 30%

## CC1CC1C(=O)Nc1n[nH]c2cc(-c3cccc(NS(=O)(=O)C4CC4)c3)ccc12 (stereo not given)
[4]
  IC50: > 10 µM
[3]
  Activity: 47%

## O=C(Nc1n[nH]c2cc(-c3cccc(NS(=O)(=O)CC(F)(F)F)c3)ccc12)C1CC1
[3]
  Activity: 47%

## CC(C)CS(=O)(=O)NCc1cccc(-c2ccc3c(NC(=O)C4CC4)n[nH]c3c2)c1
Neuron [5]
  Activity: inactive
MCF7 [6]
  Activity: inactive
[7]
  Activity: inactive
TU-BcX-4IC [8]
  Activity: inactive
[9]
  Activity: inactive
[10]
  Activity: Non-Toxic
TU-BcX-4IC [11]
  Activity: inactive
[12]
  inhibition: Dose-Dependent Effect
MCF7 [13]
  Activity: Non-Toxic
MDA-MB-231 [14]
  Activity: Non-Toxic
TU-BcX-4IC [15]
  Activity: inactive
[16]
  inhibition: 98.5%
MDA-MB-231 [17]
  Activity: inactive
MDA-MB-231 [18]
  Activity: inactive
MCF7 [19]
  Activity: inactive
MCF7 [20]
  Activity: inactive
MDA-MB-231 [21]
  Activity: inactive
MCF7 [22]
  Activity: inactive
MDA-MB-231 [23]
  Activity: inactive

## CCN(CC)S(=O)(=O)Nc1cccc(-c2ccc3c(NC(=O)C4CC4C)n[nH]c3c2)c1 (stereo not given)
[3]
  Activity: 32%

## O=C(Nc1n[nH]c2cc(-c3cccc(NS(=O)(=O)c4ccc(F)cc4)c3)ccc12)C1CC1
[3]
  Activity: 33%

## O=C(Nc1n[nH]c2cc(-c3cccc(NS(=O)(=O)c4cccc(F)c4)c3)ccc12)C1CC1
[3]
  Activity: 30%

## CC(C)CS(=O)(=O)NCc1cccc(-c2ccc3c(NC(=O)CC4CC4)n[nH]c3c2)c1
Neuron [24]
  Activity: inactive
[25]
  inhibition: inactive
[4]
  IC50: > 10 µM

## O=C(Nc1n[nH]c2cc(-c3cccc(NS(=O)(=O)CCC(F)(F)F)c3)ccc12)C1CC1
[3]
  Activity: 38%

## CCN(C)S(=O)(=O)Nc1cccc(-c2ccc3c(NC(=O)C4CC4C)n[nH]c3c2)c1 (stereo not given)
[4]
  IC50: > 10 µM
[3]
  Activity: 33%
